We go through six compounds from ChEMBL document CHEMBL2380293, “Design, synthesis, and biological evaluation of novel histone deacetylase 1 inhibitors through click chemistry” (Bioorg Med Chem Lett, 2013).

The source made the active and inactive calls. The rule behind the calls is not given here.

The test system of one test is DU-145. In words: Growth inhibition of human DU145 cells by MTT assay. The test is classed as functional.
Settings: not given
For orientation: Tetrazolium dyes change colour on reduction, which living cells bring about.
Take `COc1ccc(Br)c(Cn2cc(CCCCC(=O)NO)nn2)c1`: the GI50 (as a rule, the concentration giving 50% growth inhibition) is 5.62 µM.

`CC(C)(C)c1ccc(Cn2cc(CCCCC(=O)NO)nn2)cc1` had a GI50 of 7.2 µM.

Consider `COc1cc(Cn2cc(CCCCC(=O)NO)nn2)cc(OC)c1`, for which growth was halved (GI50) at 7.89 µM.

Consider `O=C(CCCCc1cn(Cc2ccc(Oc3ccccc3)cc2)nn1)NO`, for which growth was halved (GI50) at 4.49 µM. Compared with the last compound, the GI50 is about 1.8-fold lower.

`O=C(CCCCc1cn(Cc2ccc(Br)cc2)nn1)NO` yielded a GI50 of 7.91 µM. This GI50 lies about 1.8-fold higher than the previous one.

For `O=C(CCCCc1cn(Cc2ccc3ccccc3n2)nn1)NO`, the GI50 was determined as 4.06 µM. Against the preceding compound, the GI50 is about 1.9-fold lower.

Another test deals with HUVEC. Briefly: Growth inhibition of HUVEC at 10 uM by MTT assay. The class given is functional, cell-based. Particulars: Homo sapiens. An outline of the steps: (§1)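 MTT cell growth read-out, with SAHA as the positive control. GI50 values are means of three experiments. 10 μM was the concentration tested for scoring absence of activity.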
Turning to `COc1ccc(Br)c(Cn2cc(CCCCC(=O)NO)nn2)c1`, the “growth inhibition (GI)” value is “inactive”.

As to `CC(C)(C)c1ccc(Cn2cc(CCCCC(=O)NO)nn2)cc1`, the “growth inhibition (GI)” value is “inactive”.

With `COc1cc(Cn2cc(CCCCC(=O)NO)nn2)cc(OC)c1`, the “growth inhibition (GI)” value is “inactive”.

On to `O=C(CCCCc1cn(Cc2ccc3ccccc3n2)nn1)NO`, for which the “growth inhibition (GI)” value is “inactive”.

Another test concerns A-431. In words: Growth inhibition of human A431 cells at 10 uM by MTT assay. The test is classed as functional, cell-based.
Settings: not given
An outline of the steps: as §1
On to `COc1ccc(Br)c(Cn2cc(CCCCC(=O)NO)nn2)c1`, for which the “growth inhibition (GI)” value is “inactive”.

Consider `CC(C)(C)c1ccc(Cn2cc(CCCCC(=O)NO)nn2)cc1`, for which the “growth inhibition (GI)” value is “inactive”.

Turning to `O=C(CCCCc1cn(Cc2ccc3ccccc3n2)nn1)NO`, the “growth inhibition (GI)” value was “inactive”.

In another test the test system is HT-1080. In words: Growth inhibition of human HT1080 cells at 10 uM by MTT assay. The test is classed as functional, cell-based.
Settings: not given
An outline of the steps: as §1
In the case of `O=C(CCCCc1cn(Cc2ccc(Br)cc2)nn1)NO`, the “growth inhibition (GI)” value was “inactive”.

Another test has as its system A-431. In words: Growth inhibition of human A431 cells by MTT assay.
Settings: not given
The test is classed as functional.
As for `COc1cc(Cn2cc(CCCCC(=O)NO)nn2)cc(OC)c1`, the GI50 amounted to 6.8 µM. In other words, the single-digit micromolar range.

The compound `O=C(CCCCc1cn(Cc2ccc(Oc3ccccc3)cc2)nn1)NO` returned a GI50 of 9.03 µM.

Turning to `O=C(CCCCc1cn(Cc2ccc(Br)cc2)nn1)NO`, halving of growth (GI50) required 15.4 µM.

A further test has as its system HT-1080. Briefly: Growth inhibition of human HT1080 cells by MTT assay. The test is classed as functional. To be noted: Homo sapiens, HT-1080. The gist of the method: as §1
On to `COc1ccc(Br)c(Cn2cc(CCCCC(=O)NO)nn2)c1`, for which the GI50 is 9.94 µM.

`CC(C)(C)c1ccc(Cn2cc(CCCCC(=O)NO)nn2)cc1` gave a GI50 of 7.37 µM.

The compound `COc1cc(Cn2cc(CCCCC(=O)NO)nn2)cc(OC)c1` returned a GI50 of 8.04 µM.

Regarding `O=C(CCCCc1cn(Cc2ccc(Oc3ccccc3)cc2)nn1)NO`, the GI50 is 7.69 µM.

In the case of `O=C(CCCCc1cn(Cc2ccc3ccccc3n2)nn1)NO`, the GI50 was 10.2 µM.

A further test has as its system A549. Briefly: Growth inhibition of human A549 cells at 10 uM by MTT assay.
Settings: not given
The class given is functional, cell-based. The gist of the method: as §1
With `COc1ccc(Br)c(Cn2cc(CCCCC(=O)NO)nn2)c1`, the “growth inhibition (GI)” value was “inactive”.

In the case of `CC(C)(C)c1ccc(Cn2cc(CCCCC(=O)NO)nn2)cc1`, the “growth inhibition (GI)” value is “inactive”.

For `COc1cc(Cn2cc(CCCCC(=O)NO)nn2)cc(OC)c1`, the “growth inhibition (GI)” value is “inactive”.

Take `O=C(CCCCc1cn(Cc2ccc(Oc3ccccc3)cc2)nn1)NO`: the “growth inhibition (GI)” value was “inactive”.

Regarding `O=C(CCCCc1cn(Cc2ccc(Br)cc2)nn1)NO`, the “growth inhibition (GI)” value was “inactive”.

With `O=C(CCCCc1cn(Cc2ccc3ccccc3n2)nn1)NO`, the “growth inhibition (GI)” value is “inactive”.

The test system of a further test is BGC-823. In words: Growth inhibition of human BGC823 cells at 10 uM by MTT assay. The class given is functional, cell-based.
Settings: not given
The gist of the method: as §1
With `COc1ccc(Br)c(Cn2cc(CCCCC(=O)NO)nn2)c1`, the “growth inhibition (GI)” value was “inactive”.

On to `CC(C)(C)c1ccc(Cn2cc(CCCCC(=O)NO)nn2)cc1`, for which the “growth inhibition (GI)” value was “inactive”.

Take `COc1cc(Cn2cc(CCCCC(=O)NO)nn2)cc(OC)c1`: the “growth inhibition (GI)” value is “inactive”.

As to `O=C(CCCCc1cn(Cc2ccc(Br)cc2)nn1)NO`, the “growth inhibition (GI)” value was “inactive”.

For `O=C(CCCCc1cn(Cc2ccc3ccccc3n2)nn1)NO`, the “growth inhibition (GI)” value was “inactive”.

The subject of a further test is BGC-823. In words: Growth inhibition of human BGC823 cells by MTT assay.
Settings: not given
The class given is functional.
`O=C(CCCCc1cn(Cc2ccc(Oc3ccccc3)cc2)nn1)NO` registered a GI50 of 7.77 µM.

Another test relates to HeLa. Briefly: Growth inhibition of human HeLa cells at 10 uM by MTT assay.
Settings: not given
The test is classed as functional, cell-based. An outline of the steps:
as §1
Take `COc1ccc(Br)c(Cn2cc(CCCCC(=O)NO)nn2)c1`: the “growth inhibition (GI)” value was “inactive”.

As for `CC(C)(C)c1ccc(Cn2cc(CCCCC(=O)NO)nn2)cc1`, the “growth inhibition (GI)” value is “inactive”.

Take `COc1cc(Cn2cc(CCCCC(=O)NO)nn2)cc(OC)c1`: the “growth inhibition (GI)” value is “inactive”.

`O=C(CCCCc1cn(Cc2ccc(Oc3ccccc3)cc2)nn1)NO`: the “growth inhibition (GI)” value was “inactive”.

In the case of `O=C(CCCCc1cn(Cc2ccc(Br)cc2)nn1)NO`, the “growth inhibition (GI)” value is “inactive”.

Turning to `O=C(CCCCc1cn(Cc2ccc3ccccc3n2)nn1)NO`, the “growth inhibition (GI)” value was “inactive”.

In the next test the target is T1, Histone deacetylase 7 (Homo sapiens) (UniProt Q8WUI4).
T1 sequence (whole entry): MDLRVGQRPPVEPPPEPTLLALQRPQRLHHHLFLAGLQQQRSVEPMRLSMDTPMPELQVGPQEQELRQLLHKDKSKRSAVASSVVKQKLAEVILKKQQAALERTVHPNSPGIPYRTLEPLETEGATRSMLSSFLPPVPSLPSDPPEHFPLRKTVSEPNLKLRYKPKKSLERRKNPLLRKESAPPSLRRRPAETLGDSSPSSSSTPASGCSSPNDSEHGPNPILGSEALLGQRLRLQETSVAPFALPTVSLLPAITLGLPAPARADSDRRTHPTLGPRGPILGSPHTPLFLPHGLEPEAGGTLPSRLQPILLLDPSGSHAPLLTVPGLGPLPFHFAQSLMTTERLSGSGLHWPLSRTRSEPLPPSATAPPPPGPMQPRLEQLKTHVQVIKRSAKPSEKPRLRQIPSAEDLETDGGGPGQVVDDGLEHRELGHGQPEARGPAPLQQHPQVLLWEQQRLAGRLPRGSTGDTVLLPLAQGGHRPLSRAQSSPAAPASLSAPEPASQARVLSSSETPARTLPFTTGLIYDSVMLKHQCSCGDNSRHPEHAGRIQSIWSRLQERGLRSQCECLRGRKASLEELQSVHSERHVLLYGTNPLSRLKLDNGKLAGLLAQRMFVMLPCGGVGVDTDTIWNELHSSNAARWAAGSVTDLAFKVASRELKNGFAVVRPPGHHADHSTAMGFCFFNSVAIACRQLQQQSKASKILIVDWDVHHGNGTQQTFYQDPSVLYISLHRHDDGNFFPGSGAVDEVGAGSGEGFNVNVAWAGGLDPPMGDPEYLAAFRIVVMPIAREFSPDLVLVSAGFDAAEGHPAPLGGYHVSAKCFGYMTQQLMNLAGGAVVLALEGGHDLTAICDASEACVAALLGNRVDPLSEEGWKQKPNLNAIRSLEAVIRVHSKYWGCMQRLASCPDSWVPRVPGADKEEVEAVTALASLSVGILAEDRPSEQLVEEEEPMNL
In words: Inhibition of human recombinant HDAC7 at 10 uM incubated for 10 mins prior to substrate addition measured after 60 mins by spectrophotometric analysis.
Settings: not given
The gist of the method:
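Enzyme IC50 values are means of three experiments, with SAHA run as the positive control. Absence of activity was judged at 10 μM.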
As to `COc1ccc(Br)c(Cn2cc(CCCCC(=O)NO)nn2)c1`, the inhibition entry is “inactive”.

Regarding `CC(C)(C)c1ccc(Cn2cc(CCCCC(=O)NO)nn2)cc1`, the inhibition entry is “inactive”.

On to `COc1cc(Cn2cc(CCCCC(=O)NO)nn2)cc(OC)c1`, for which the inhibition entry was “inactive”.

In the case of `O=C(CCCCc1cn(Cc2ccc(Oc3ccccc3)cc2)nn1)NO`, the inhibition result is “inactive”.

On to `O=C(CCCCc1cn(Cc2ccc(Br)cc2)nn1)NO`, for which the inhibition entry is “inactive”.

On to `O=C(CCCCc1cn(Cc2ccc3ccccc3n2)nn1)NO`, for which the inhibition entry was “inactive”.

Another test deals with Histone deacetylase 1 (Homo sapiens, UniProt Q13547). Briefly: Inhibition of human recombinant HDAC1 incubated for 10 mins prior to substrate addition measured after 60 mins by spectrophotometric analysis.
Sequence of Histone deacetylase 1 (Q13547 whole entry): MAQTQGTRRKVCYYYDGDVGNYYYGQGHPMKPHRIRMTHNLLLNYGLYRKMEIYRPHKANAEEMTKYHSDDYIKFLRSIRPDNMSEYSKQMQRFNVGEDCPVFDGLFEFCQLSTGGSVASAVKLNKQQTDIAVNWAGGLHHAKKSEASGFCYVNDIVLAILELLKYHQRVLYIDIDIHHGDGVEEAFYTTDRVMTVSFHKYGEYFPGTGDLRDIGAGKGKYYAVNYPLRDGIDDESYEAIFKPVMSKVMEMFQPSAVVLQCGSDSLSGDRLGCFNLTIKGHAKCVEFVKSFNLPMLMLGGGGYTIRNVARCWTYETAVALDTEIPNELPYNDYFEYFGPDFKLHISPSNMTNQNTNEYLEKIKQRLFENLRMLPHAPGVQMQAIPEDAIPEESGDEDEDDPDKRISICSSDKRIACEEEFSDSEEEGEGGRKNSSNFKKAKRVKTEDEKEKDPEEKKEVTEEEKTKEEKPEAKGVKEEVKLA
Settings: not given
`COc1ccc(Br)c(Cn2cc(CCCCC(=O)NO)nn2)c1`: the IC50 – broadly, the midpoint of a concentration-inhibition curve – came out at 0.159 µM.

As to `CC(C)(C)c1ccc(Cn2cc(CCCCC(=O)NO)nn2)cc1`, the IC50 was determined as 0.601 µM.

As for `COc1cc(Cn2cc(CCCCC(=O)NO)nn2)cc(OC)c1`, the IC50 came out at 0.252 µM.

Turning to `O=C(CCCCc1cn(Cc2ccc(Oc3ccccc3)cc2)nn1)NO`, the half-maximal inhibitory concentration (IC50) came out at 0.122 µM.

As to `O=C(CCCCc1cn(Cc2ccc(Br)cc2)nn1)NO`, the IC50 stood at 1.6 µM.

Consider `O=C(CCCCc1cn(Cc2ccc3ccccc3n2)nn1)NO`, for which the IC50 was found to be 0.246 µM.
